outcome, activation and potentiation data for 30 compounds are collected here from PubChem BioAssay.

Active and inactive are the calls of the source.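 Rule for the calls, unless noted: active = current rise at least 3 SD above the untreated control mean in each of two repeat wells; inactive = the rest.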

Assay [1] in a line: thallium flux activation in parental CHO cells, counter-screen for KCNQ1 potentiator project (AID 493006;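 active = duplicate-averaged activation above buffer control mean plus 5 SD of those controls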;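 for activation: fluorescence ratio of max minus min over baseline after K+ and Tl+ depolarization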). As to conditions: parental CHO-K1 cells, FluxOR thallium flux, at 10 µM; active compounds read high. A digest of the protocol:
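Material: untransfected host CHO-K1 cells with FluxOR thallium dye. Timing: overnight 37 °C plating, 90 min RT dye, 20 min compound. Detection: kinetic FluxOR fluorescence, 10 s baseline, 110 s after stimulus. Read-out basis: max-minus-min fluorescence over baseline, percent of buffer-to-R-L3 span. Replicates: duplicate wells per compound, percent values averaged.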
For orientation: The purpose of a counterscreen is to sort out artefacts and off-target activity.

For assay [2], the target named is Potassium voltage-gated channel subfamily KQT member 1 (Homo sapiens) (UniProt P51787). Nature of the assay: KCNQ1 potassium channel potentiators, confirmation, FluxOR thallium flux, CHO cells, duplicates (AID 493007;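 active = potentiation averaged over duplicate wells exceeding buffer-only control mean by more than 3 SD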;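 for outcome: cells depolarized by a potassium plus thallium sulfate stimulus after compound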). As to conditions: KCNQ1 cell line, FluxOR thallium flux fluorescence, at 10 µM; active compounds read high, % of reference activator effect, buffer zero. A digest of the protocol: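 Test system – KCNQ1-expressing CHO cell line · Incubation – FluxOR dye loading 90 min, compound exposure 20 min, room temperature · Detection – FluxOR Tl+ flux fluorescence, 10 s baseline plus 110 s recording · Controls – buffer-only wells as 0% and R-L3 activator as 100%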

Assay [3] addresses Potassium voltage-gated channel subfamily KQT member 2 (Rattus norvegicus) (UniProt O88943). Nature of the assay: rat KCNQ2 channel potentiation, selectivity assay for KCNQ1 potentiator project, KCNQ2-CHO-K1 cells (AID 493009;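 active = mean duplicate potentiation above the buffer control mean plus 5 SD of buffer wells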;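 note: assay conditions were tuned for KCNQ1 rather than KCNQ2 modulators; signal is max minus min fluorescence divided by baseline after thallium stimulus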). Conditions: FluxOR thallium flux fluorescence, at 10 µM; active compounds read high, scaled: buffer 0, activator control 100.
The target of assay [4] is Potassium voltage-gated channel subfamily KQT member 1 (Homo sapiens) (UniProt P51787). Kind of assay: KCNQ1 channel current potentiators, confirmation, orthogonal assay for KCNQ1 potentiator project, IonWorks patch clamp, KCNQ1-CHO cells (AID 493184). As to conditions: automated patch clamp current, at 10 µM; active compounds read high. A digest of the protocol: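 Read-out: Percent current increase versus pre-compound level | Assay system: CHO cells carrying KCNQ1 | Measured by: Automated perforated-patch electrophysiology | Medium: External bath solution at pH 7.4 | Dosing: One dose, 10 µM final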

Sequence of Potassium voltage-gated channel subfamily KQT member 2 (Rattus norvegicus) (O88943 whole entry, looked up): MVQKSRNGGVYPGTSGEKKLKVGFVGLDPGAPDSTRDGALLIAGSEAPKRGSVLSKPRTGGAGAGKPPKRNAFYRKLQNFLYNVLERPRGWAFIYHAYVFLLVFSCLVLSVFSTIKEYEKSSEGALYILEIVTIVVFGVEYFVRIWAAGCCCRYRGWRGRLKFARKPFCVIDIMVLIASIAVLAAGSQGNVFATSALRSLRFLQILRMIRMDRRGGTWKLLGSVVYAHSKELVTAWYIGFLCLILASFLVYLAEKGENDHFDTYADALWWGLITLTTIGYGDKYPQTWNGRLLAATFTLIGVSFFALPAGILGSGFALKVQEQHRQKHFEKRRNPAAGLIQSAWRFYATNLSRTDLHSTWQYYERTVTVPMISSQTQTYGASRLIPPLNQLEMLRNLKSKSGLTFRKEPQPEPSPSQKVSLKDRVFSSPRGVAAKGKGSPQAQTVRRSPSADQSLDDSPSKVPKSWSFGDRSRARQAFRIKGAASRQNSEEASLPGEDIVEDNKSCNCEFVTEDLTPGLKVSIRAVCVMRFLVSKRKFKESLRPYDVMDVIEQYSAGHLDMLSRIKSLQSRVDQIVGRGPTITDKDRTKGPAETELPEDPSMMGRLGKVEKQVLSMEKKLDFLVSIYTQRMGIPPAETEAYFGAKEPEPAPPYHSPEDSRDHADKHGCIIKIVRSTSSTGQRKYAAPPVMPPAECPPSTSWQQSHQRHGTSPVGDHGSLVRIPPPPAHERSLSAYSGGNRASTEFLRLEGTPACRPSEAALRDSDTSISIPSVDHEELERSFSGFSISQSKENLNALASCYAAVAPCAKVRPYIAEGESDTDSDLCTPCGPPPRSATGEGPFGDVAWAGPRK
Sequence of Potassium voltage-gated channel subfamily KQT member 1 (Homo sapiens) (P51787 whole entry, looked up): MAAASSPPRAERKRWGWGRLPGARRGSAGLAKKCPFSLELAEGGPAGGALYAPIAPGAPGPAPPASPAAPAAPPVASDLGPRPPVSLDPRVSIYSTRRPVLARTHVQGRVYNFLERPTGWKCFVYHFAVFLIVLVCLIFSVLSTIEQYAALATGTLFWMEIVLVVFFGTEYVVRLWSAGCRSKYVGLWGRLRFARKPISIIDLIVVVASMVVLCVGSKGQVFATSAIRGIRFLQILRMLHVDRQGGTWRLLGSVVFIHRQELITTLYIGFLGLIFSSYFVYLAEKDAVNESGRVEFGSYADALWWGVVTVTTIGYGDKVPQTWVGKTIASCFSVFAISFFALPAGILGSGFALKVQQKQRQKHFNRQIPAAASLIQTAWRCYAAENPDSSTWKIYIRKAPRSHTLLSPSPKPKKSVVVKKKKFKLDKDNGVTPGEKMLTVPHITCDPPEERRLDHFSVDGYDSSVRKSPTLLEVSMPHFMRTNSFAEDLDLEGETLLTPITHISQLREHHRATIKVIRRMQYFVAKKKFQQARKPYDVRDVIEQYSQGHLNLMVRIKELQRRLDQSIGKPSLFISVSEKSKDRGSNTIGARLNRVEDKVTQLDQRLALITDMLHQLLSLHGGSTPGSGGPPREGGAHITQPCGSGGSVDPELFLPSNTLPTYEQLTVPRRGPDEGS

As to `O=C(Cn1c(=O)c2c(ncn2Cc2ccccc2)n(Cc2ccccc2)c1=O)N1CCc2ccccc21`, the result in assay [1], in assay [2], in assay [3] and in assay [4] was inactive.
For the compound `O=[N+]([O-])c1ccc(/C([O-])=C(/C(=S)NCc2ccco2)[n+]2ccccc2)cc1`, the result in assay [1], in assay [2], in assay [3] and in assay [4] was inactive.
In the case of `COC(=O)c1ccc(CSc2ncnc3sc(C)c(C)c23)o1`, the activation in assay [1] was 155% (active). Besides, the potentiation is 24% (active) in assay [2] and 163% (active) in assay [3]. Also, the result in assay [4] was inactive.
For `Cn1cccc1/C=N/n1c(-c2ccc(C(C)(C)C)cc2)n[nH]c1=S`, the outcome in assay [1], in assay [3] and in assay [4] was inactive. In addition, the potentiation in assay [2] is 266% (active).
For `CC(=O)NC(NC(C)=O)c1ccc(N(C)C)cc1`, the result in assay [1], in assay [2], in assay [3] and in assay [4] was inactive.
Turning to `Cc1ccc(-c2nc3ccccc3c(=O)n2O)cc1`, in assay [1], the activation is 169% (active). For the same compound, the potentiation in assay [2] is 19% (active); in assay [3], 171% (active). The outcome in assay [4] was inactive.
Take `CCCNC1=CC(=O)CC(C)(C)C1`: the outcome in assay [1], in assay [2], in assay [3] and in assay [4] was inactive.
Consider `O=C(NC(=S)N1CCN(c2ccc(Cl)cc2[N+](=O)[O-])CC1)c1cccs1`, for which, in assay [1], the activation was 188% (active). The potentiation in assay [2] was 61% (active); in assay [3], 244% (active). Moreover, the outcome in assay [4] was inactive.
The corresponding values for `CCC(C)n1c(=S)[nH]c2c(sc3ccc([N+](=O)[O-])cc32)c1=O` (stereo not given) are 764% (active), 342% (active), 709% (active) and “inactive”.
With `CCn1nc(C)c(NC(=O)c2cnn3c(C(F)F)cc(-c4ccccc4)nc23)c1C`, the result in assay [1], in assay [2], in assay [3] and in assay [4] was inactive.
Consider `CC(C)Cc1c2c([nH]c(=S)c1C#N)CCCC2`, for which the outcome in assay [1], in assay [2] and in assay [4] was inactive. Further, the potentiation in assay [3] is 143% (active).
Take `O=C(NC(=S)N1CCN(C/C=C/c2ccccc2)CC1)c1ccc(F)cc1`: the activation in assay [1] is 190% (active). The figures for the potentiation in assay [2] and in assay [3] were 74% (active) and 260% (active), respectively. Also, in assay [4], the outcome was inactive.
With `Cc1ccc(OCCCC(=O)NCc2ccco2)c(C)c1`, the result in assay [1], in assay [2], in assay [3] and in assay [4] was inactive.
Regarding `CCOc1ncccc1C(=O)OCc1ccc(C#N)cc1`, in assay [1], the activation is 286% (active). In addition, the potentiation in assay [2] is 114% (active); in assay [3], 392% (active). Moreover, the outcome in assay [4] was inactive.
Consider `COc1ccc2nc(NC(=S)NC(=O)c3ccco3)sc2c1`, for which the result in assay [1] and in assay [4] was inactive. Moreover, the potentiation in assay [2] is 42% (active); in assay [3], 175% (active).
As for `CCOc1ccc(CCNC(=O)CSc2nc3ncc(Cl)cc3[nH]2)cc1OCC`, the outcome in assay [1], in assay [2], in assay [3] and in assay [4] was inactive.
As to `CC(C)(C)c1cc(C(=O)NNC(=O)c2ccc(Cl)cc2)no1`, in assay [1], the activation was 200% (active). The potentiation was 86.5% (active) in assay [2] and 257% (active) in assay [3]. In addition, the result in assay [4] was inactive.
The corresponding values for `CCCCCCCCCCCCN1[C@@H](CC(=O)O)c2cc(F)ccc2S1(=O)=O` are 230% (active), 76% (active), 190% (active) and “inactive”.
Taken in the same sequence, the figures for `CCCCn1c(-c2csc3c2CCC(C)C3)n[nH]c1=S` (stereo not given) were 145% (active), 75.5% (active), 150% (active) and “inactive”.
With `CCN(CC)CCn1c(OC)cc(=O)[nH]c1=O`, the result in assay [1], in assay [2], in assay [3] and in assay [4] was inactive.
Consider `Cc1c(CN2CCN(C)C(CCO)C2)[nH]c2c(Cl)cccc12` (stereo not given), for which the result in assay [1], in assay [2], in assay [3] and in assay [4] was inactive.
For the compound `O=Cc1ccccc1OCCCOc1cccc2cccnc12`, the outcome in assay [1], in assay [2], in assay [3] and in assay [4] was inactive.
Regarding `Cc1cccc(NC(=O)c2cccnc2)c1`, the result in assay [1], in assay [2], in assay [3] and in assay [4] was inactive.
With `COc1cccc2sc(Nc3nnc(-c4cccs4)o3)nc12`, in assay [1], the activation was 396% (active). For the same compound, the potentiation is 250% (active) in assay [2] and 424% (active) in assay [3]. The result in assay [4] was inactive.
For the compound `CCC/C=N/NC(=O)c1[nH]c2c([N+](=O)[O-])cccc2c1C`, the outcome in assay [1], in assay [2], in assay [3] and in assay [4] was inactive.
Consider `C=CCn1c(O)c(N=NC(=S)Nc2ccccc2F)c2cc(S(=O)(=O)N3CCOCC3)ccc21`, for which the outcome in assay [1], in assay [3] and in assay [4] was inactive. In addition, the potentiation in assay [2] is 26.5% (active).
As to `O=C(CN1C2=NCCCN2c2ccccc21)c1ccc2c(c1)OCO2`, the result in assay [1], in assay [2], in assay [3] and in assay [4] was inactive.
With `Cc1cccc(C(=O)NC(=S)N(C)C2CCCCC2)c1`, in assay [1], the activation is 268% (active). Moreover, the potentiation in assay [2] is 72.5% (active); in assay [3], 326% (active). Further, in assay [4], the result was inactive.
Consider `CCN(CC)CC(O)Cn1c2ccccc2c2ccccc21` (stereo not given), for which the outcome in assay [1], in assay [2], in assay [3] and in assay [4] was inactive.
For the compound `CCCCN(CCCC)C(=S)NC(=O)c1ccccc1Cl`, the activation in assay [1] is 556% (active). The values for the potentiation in assay [2] and in assay [3] were 238% (active) and 542% (active), respectively. In addition, the result in assay [4] was inactive.
